Source: the array DNA melting data of Ke et al. (doi:10.1101/2024.01.08.574731)

What was measured:
[1] = melting temperature; fluorescence melt of hairpins on a sequencing array, two-state fit, raised by 9.35 °C to match UV melts; conditions: sodium 0.088 M
Outline: (§1)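 Cy3 fluorescence of library hairpins on a sequenced MiSeq flow cell, with annealed Cy3 and quencher oligos, was imaged in 50 mM Na-HEPES pH 8.0, 25 mM NaCl in 2.5 °C steps up to 60 °C. Signals were normalised to pre-quench Cy3 and to control variants. Melting temperature and folding enthalpy came from bootstrapped two-state fits, inverse-variance combined over four replicates. Fitted temperatures were raised by 9.35 °C to match UV melts.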

[2] = folding enthalpy; higher = less favourable; fluorescence melt of hairpins on a sequencing array, two-state fit; conditions: sodium 0.088 M
Outline: as §1

Sequence	Tm [1]	folding enthalpy [2]
GCGAACACGAAAGTGCGC (((..(((....))))))	51 °C	-21.2 kcal/mol
GCGAACCATCGC ((((....))))	47.7 °C	-18.7 kcal/mol
GCGAACCGAAAGGTACGC (((.(((....))).)))	64.3 °C	-45.7 kcal/mol
GCGAACCGAAAGGTCCGC (((.(((....))).)))	62.8 °C	-44.5 kcal/mol
GCGAACGAAAGTTCCCGC ((((((....)))..)))	36.7 °C	-16.3 kcal/mol
GCGAACGGAAACGTTCAC (.(((((....))))).)	46.1 °C	-14.4 kcal/mol
GCGAACGGTCGC ((((....))))	47.7 °C	-30.9 kcal/mol
GCGAAGACTCGC ((((....))))	44.8 °C	-15.8 kcal/mol
GCGAAGCGAAAGCATAGC ((.(.((....)).).))	52.5 °C	-15.7 kcal/mol
GCGAAGCGAAAGCATCGC ((((.((....)).))))	61.1 °C	-17.4 kcal/mol
GCGAAGCGAAAGCCCCGC (((..((....))..)))	36.3 °C	-7.44 kcal/mol
GCGAAGCGAAAGCGTCGC ((((.((....)).))))	68.7 °C	-21.3 kcal/mol
GCGAAGCGAAAGCTAGGC ((..(((....)))..))	40.9 °C	-5.32 kcal/mol
GCGAAGCGAAAGCTCAGC ((..(((....)))..))	41.1 °C	-7.68 kcal/mol
GCGAAGCGAAAGCTCGC (((.(((....))))))	67.1 °C	-24.3 kcal/mol
GCGAAGCGAAAGCTGTGC ((..(((....)))..))	46.5 °C	-8.75 kcal/mol
GCGAAGGATCGC ((((....))))	59.7 °C	-9.71 kcal/mol
GCGAAGGGAAACCTTTGC ((.((((....)))).))	49.8 °C	-34.6 kcal/mol
GCGAAGGTTCGC ((((....))))	50.4 °C	-20.8 kcal/mol
GCGAAGTTCGC ((((...))))	46.4 °C	-17 kcal/mol
GCGAATACTCGC ((((....))))	46.2 °C	-22.1 kcal/mol
GCGAATCTCGC ((((...))))	47.4 °C	-19.7 kcal/mol
GCGAATGCTCGC ((((....))))	57.7 °C	-11.5 kcal/mol
GCGAATGGAAACATTTGC ((.((((....)))).))	49.5 °C	-33.6 kcal/mol
GCGAATTCGAAAGAACGC (((..(((....))))))	40.5 °C	-20.4 kcal/mol

Sequence	Tm [1]	folding enthalpy [2]
GCGACAGGAAACCGTCGC (((((.(....).)))))	58.8 °C	-43.4 kcal/mol
GCGACAGGAAACTACCGC (((..((....))..)))	31.6 °C	-20.5 kcal/mol
GCGACAGGAAACTATCGC ((((.((....)).))))	43.7 °C	-31.9 kcal/mol
GCGACATGTCGC ((((....))))	63.8 °C	-37 kcal/mol
GCGACCACGAAAGTGCGC (((..(((....))))))	48.5 °C	-20.9 kcal/mol
GCGACCCCGAAAGGGCGC (((..(((....))))))	67.7 °C	-29.1 kcal/mol
GCGACCCCTCGC ((((....))))	50.1 °C	-23.4 kcal/mol
GCGACCCTCGC ((((...))))	49.4 °C	-20.7 kcal/mol
GCGACCGAAAGGTCTCGC ((((((....)))..)))	50.2 °C	-14.6 kcal/mol
GCGACCGGAAACGACCGC (((..((....))..)))	41.8 °C	-27.4 kcal/mol
GCGACCGGAAACGATCGC ((((.((....)).))))	55 °C	-38.7 kcal/mol
GCGACCGGAAACGGCCAC (.(.(((....))).).)	32.5 °C	-14.4 kcal/mol
GCGACCGTCGC ((((...))))	45.5 °C	-26.8 kcal/mol
GCGACCTATCGC ((((....))))	49.3 °C	-28.4 kcal/mol
GCGACGCGAAAGCAGCGC (((..((....))..)))	65.7 °C	-30.3 kcal/mol
GCGACGCGAAAGCCTCGC ((((.((....)).))))	60.4 °C	-33.3 kcal/mol
GCGACGCGAAAGCCTGGC ((.(.((....)).).))	28.1 °C	-5.89 kcal/mol
GCGACGCGAAAGCGAGGC ((..(((....)))..))	54.6 °C	-12.8 kcal/mol
GCGACGCGAAAGCTCCGC (((..((....))..)))	50.6 °C	-20.2 kcal/mol
GCGACGGCGAAAGCCCGC (((..(((....))))))	58.1 °C	-16.6 kcal/mol
GCGACGGGAAACCGCCAC (.(.(((....))).).)	31.9 °C	-13.4 kcal/mol
GCGACGGGAAACCGTCAC (.(((((....))))).)	48.7 °C	-13 kcal/mol
GCGACTCATCGC ((((....))))	49 °C	-24.5 kcal/mol
GCGACTCGAAAGAGCGC (((.(((....))))))	60.4 °C	-32.7 kcal/mol
GCGACTGGAAACAACCGC (((..((....))..)))	29.2 °C	-18.1 kcal/mol

Sequence	Tm [1]	folding enthalpy [2]
GCGACTTCTCGC ((((....))))	47.8 °C	-25.7 kcal/mol
GCGAGAGATCGC ((((....))))	50.3 °C	-17.5 kcal/mol
GCGAGATTTCGC ((((....))))	50.1 °C	-20.1 kcal/mol
GCGAGCACTCGC ((((....))))	56.8 °C	-26.4 kcal/mol
GCGAGCCCGAAAGGGCGC (((..(((....))))))	55.8 °C	-7.38 kcal/mol
GCGAGCCCTCGC ((((....))))	55 °C	-26 kcal/mol
GCGAGCCTCGC ((((...))))	49.7 °C	-21.9 kcal/mol
GCGAGCGAAAGCTACCGC ((((((....)))..)))	48.1 °C	-18.8 kcal/mol
GCGAGCGAAAGCTGTCGC ((((((....)))..)))	52.9 °C	-23.8 kcal/mol
GCGAGCGAAAGCTTCGC ((((((....))).)))	66.1 °C	-28 kcal/mol
GCGAGCGGAAACGCTTGC ((.((((....)))).))	61.9 °C	-34.4 kcal/mol
GCGAGCGTCGC ((((...))))	60 °C	-10.2 kcal/mol
GCGAGCTATCGC ((((....))))	60.8 °C	-24.2 kcal/mol
GCGAGCTCTCGC ((((....))))	53.1 °C	-30.9 kcal/mol
GCGAGCTTCGC ((((...))))	49 °C	-18.5 kcal/mol
GCGAGGAGTCGC ((((....))))	52.8 °C	-13.4 kcal/mol
GCGAGGCGAAAGCCATGC ((..(((....)))..))	58.1 °C	-17.6 kcal/mol
GCGAGGCGAAAGCCTGGC ((.((((....)))).))	66.5 °C	-24.8 kcal/mol
GCGAGGCGAAAGCGTTGC ((.(.((....)).).))	55.5 °C	-18.6 kcal/mol
GCGAGGCGAAAGCTTAGC ((.(.((....)).).))	56.9 °C	-16.7 kcal/mol
GCGAGGGCGAAAGCCCGC (((..(((....))))))	59.5 °C	-8.66 kcal/mol
GCGAGGTATCGC ((((....))))	55.6 °C	-21.6 kcal/mol
GCGAGGTCTCGC ((((....))))	54.9 °C	-22 kcal/mol
GCGAGTACGAAAGTACGC (((..(((....))))))	53.1 °C	-12 kcal/mol
GCGAGTAGTCGC ((((....))))	54.3 °C	-19.9 kcal/mol

Sequence	Tm [1]	folding enthalpy [2]
GCGAGTCATCGC ((((....))))	67.8 °C	-24.8 kcal/mol
GCGAGTGGAAACGCTCGC (((((.(....).)))))	64 °C	-46 kcal/mol
GCGAGTGTTCGC ((((....))))	49 °C	-14.4 kcal/mol
GCGAGTTATCGC ((((....))))	57.6 °C	-24 kcal/mol
GCGAGTTCTCGC ((((....))))	56.2 °C	-25.6 kcal/mol
GCGATACGAAAGTACCGC (((.(((....))).)))	54.2 °C	-43.2 kcal/mol
GCGATACGAAAGTACGC (((.(((....))))))	55.4 °C	-29.6 kcal/mol
GCGATAGAAATATCGC ((((((....))))))	58.3 °C	-41.7 kcal/mol
GCGATAGCGAAAGCTCGC (((..(((....))))))	51.5 °C	-18.5 kcal/mol
GCGATAGGAAACCATCGC (((((.(....).)))))	50.1 °C	-34.5 kcal/mol
GCGATAGGAAACTACCGC (((.(((....))).)))	44.7 °C	-28.5 kcal/mol
GCGATAGGAAACTATCGC (((((((....)))))))	65.9 °C	-57.2 kcal/mol
GCGATCACGAAAGTGCGC (((..(((....))))))	48.7 °C	-20.9 kcal/mol
GCGATCCCTCGC ((((....))))	49.8 °C	-24.1 kcal/mol
GCGATCCGAAAGGACGC (((.(((....))))))	61.3 °C	-37.7 kcal/mol
GCGATCCGTCGC ((((....))))	51.6 °C	-24.6 kcal/mol
GCGATCGAAAGATATCGC ((((((....)))..)))	47 °C	-29.2 kcal/mol
GCGATCGAAAGATTCGC ((((((....))).)))	53.5 °C	-45.1 kcal/mol
GCGATCGATCGC ((((....))))	56.5 °C	-41.2 kcal/mol
GCGATCGCGAAAGCGCGC (((..(((....))))))	55.2 °C	-15.4 kcal/mol
GCGATCGGAAACAATCGC (((((.(....).)))))	48.1 °C	-37.6 kcal/mol
GCGATCGGAAACGGTTGC ((.(.((....)).).))	44.9 °C	-29.6 kcal/mol
